From the RNAGym collection of RNA variant scans (doi:10.1126/science.aae0568)
This sample holds only a part of the variants without activity.

B1: tRNA (parent)
chain: GUUCCGUUGGCGUAAUGGUAACGCGUCUCCCUCCUAAGGAGAAGACUGCGGGUUCGAGUCCCGUACGGAACG

Variants of: B1
Experiment: yeast fitness relative to wild type (ratio to wild type); higher = fitter; tRNA-Arg(CCU), competitive growth, 37 C, YPD
Summary of the method: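 Start and end populations of a pooled competition were compared by 100-nucleotide paired-end sequencing of gene amplicons. The Saccharomyces cerevisiae strains carried tRNA-Arg(CCU) gene variants at the native genomic locus, synthesised with a 3% per-site mutation rate at 69 sites, and competed in YPD at 37°C for 24 hours in six parallel replicates. Darwinian fitness relative to wild type was based on the change in genotype frequencies. Genotypes required ≥ 100 starting reads, and estimates < 0.5 were set to 0.5.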

Point of comparison: C22U G25C, yeast fitness 0.697. Against it:
- G23C C24G C33G A40U A70G — lower, ≤ 0.5
- G23U C49U C55A C66U — lower, ≤ 0.5
- G23C A42U A43G A65U — lower, ≤ 0.5
- G23C C27G C55G G56A G58A C66G A70U — lower, ≤ 0.5
- G23A C33G C62A — higher, 0.742
- C22U U35C C55A A65G C66U — lower, ≤ 0.5
- G23C C24A U32C A65U G68A — lower, ≤ 0.5
- C24A C27U A40U G44C A57U G67C — lower, ≤ 0.5
- G23A A42G C61U — lower, ≤ 0.5
- G23C G56C — lower, ≤ 0.5
- G23C G56A — lower, 0.566
- C24A C27G C61U — lower, 0.575
- G23A G58A — higher, 0.715
- G23A G58C — higher, 0.885
- G23C A37G A42U G48C C49U — lower, ≤ 0.5
- C22U G25A U32A A36C A70G — lower, ≤ 0.5
- C22U U32A C46G G52C C62U — lower, ≤ 0.5
- C24A A45G C61U — lower, ≤ 0.5
- C22U G41C — higher, 0.698
- C24A C29U G67U — lower, 0.591
- G23A C62U — higher, 0.781
- G23A C62G — higher, 0.782
- G23A C46A — higher, 0.882
- G23A C49U — higher, 0.735
- C24A C31G — lower, 0.625
- C24A C31A — lower, 0.603
- C24A C31U — higher, 0.754
- G23A C29G U64A — lower, ≤ 0.5
- G23C U47G — lower, 0.626
- G23A C49U A65C — lower, 0.523
- C24A A43G A70C — lower, ≤ 0.5
- C24A A40U A43U C61G G68U — lower, 0.597
- G23A U47A U64A — lower, ≤ 0.5
- G23C C34G C55G — lower, ≤ 0.5
- G23A C30U G39A C60G — lower, ≤ 0.5
- C22U U64A — higher, 0.837
- G23C A37C — lower, 0.656
- G23C A37G — lower, ≤ 0.5
- G23A G52C — lower, 0.564
- C24A C27G C29G G52C C62U — lower, 0.567
- G23C G48A U64A A65U — lower, ≤ 0.5
- C22U U47A G63A — lower, 0.503
- C22U G44C — higher, 0.812
- G23A C49U G63A A65C — lower, ≤ 0.5
- G23C A37U U47C C55U C60G C66U — lower, ≤ 0.5
- G23A C34U C66U — lower, 0.586
- C22U U54C — higher, 0.724
- G23A U35C — lower, 0.572
- G23A C61A A70U — lower, ≤ 0.5
- C24A C30U A45G U54C A57U C62U — lower, 0.548
- C24A C29G U32G G38A U47A — lower, ≤ 0.5
- G23C U28A — lower, 0.559
- G23A A36G A57C C60A — lower, ≤ 0.5
- G23A A40G C46G — lower, ≤ 0.5
- G23C U28C C46G C62G — lower, ≤ 0.5
- C22U G68A — higher, 0.852
- C22U G68C — higher, 0.717
- C24A A42G C61U C62G — lower, 0.541
- C24A C29U C61G — lower, ≤ 0.5
- C24A C31G C60U — lower, ≤ 0.5
- G23C A36C A45C G58A G68C — lower, ≤ 0.5
- G23A U53C C66A — lower, ≤ 0.5
- G23C C31G G50A — lower, ≤ 0.5
- C22U U32C G51A C61G — lower, ≤ 0.5
- G23C G56A A70U — lower, ≤ 0.5
- G23C U28G G41A A42U U59A — lower, ≤ 0.5
- C22U U26A C29U U54C C66U — lower, ≤ 0.5
- C22U G39A C49G — lower, ≤ 0.5
- G23C U53A — lower, 0.55
- G23A C33G A70U — lower, ≤ 0.5
- C22U U32C G48C A57G G68C — lower, ≤ 0.5
- C22U U32A C46G G52C — lower, ≤ 0.5
- G23C G39C A70U — lower, ≤ 0.5
- C22U G51C — lower, 0.512
- C22U G51C C61G A70C — lower, 0.514
- C22U G38A G68A — lower, 0.584
- C22U U26A U47C C62A — lower, ≤ 0.5
- G23C A65U — lower, 0.585
- G23C A37G C66A — lower, ≤ 0.5
- G23A C31G — higher, 0.811
- G23A C31U — higher, 0.731
- G23C C46U A70U — lower, 0.622
- G23A A57G — higher, 0.715
- C22U U32C C61G A69C — lower, ≤ 0.5
- G23A A36C — lower, 0.586
- G23A A36U — lower, 0.536
- G23U C60U A65G — lower, ≤ 0.5
- G23A A36U A40C G52A C61G — lower, 0.639
- G23C C29G G63C C66G — lower, ≤ 0.5
- G23A A36U G39C A70C — lower, ≤ 0.5
- C22U U26A C34A A37U G48C — higher, 0.799
- G23C A36U C46G C60U — lower, 0.591
- C22U G56C — lower, 0.608
- C24A A43U G50A G67A — lower, ≤ 0.5
- G23C C46U C62U — lower, 0.592
- C24A A36G C61U — lower, ≤ 0.5
- C22U G25C C33U A37U — lower, ≤ 0.5
- C24A A37G — lower, 0.513
- C24A A37U — lower, 0.579
- C22U U35C A36C — lower, ≤ 0.5
- G23C G67A — lower, 0.56
- C24A A36C G41A U53C — lower, ≤ 0.5
- G23A A36G C61U A65U — lower, ≤ 0.5
- G23C U54C — lower, 0.502
- G23C A65G C66A — lower, ≤ 0.5
- G23A A43U C49U C62U — lower, ≤ 0.5
- G23U G52A C55A U64A — lower, ≤ 0.5
- G23C C24G C34G U64A G67A — lower, ≤ 0.5
- C24A A36U C55A — lower, ≤ 0.5
- C24A A37C G38A — lower, 0.61
- C22U G25A C55U C66U — lower, ≤ 0.5
- C22U U32C G52A C61U — lower, ≤ 0.5
- C22U U54C C66G — lower, ≤ 0.5
- G23A C27U A37U C60U C61A — lower, ≤ 0.5
- C22U U26A U47C — lower, ≤ 0.5
- C22U G25C U28C A36G G51A — lower, ≤ 0.5
- C22U U35A G67U — lower, ≤ 0.5
- G23A C34A A43U U47C — lower, 0.577
- G23A G48C C55G — lower, ≤ 0.5
- C22U G25C C31U — lower, 0.625
- C22U U54C G67A — lower, ≤ 0.5
- G23A C29U C33G A42G — lower, ≤ 0.5
- C24A A45G C61G C62U — lower, 0.543
- G23A U59C — higher, 0.799
- G23A C29G G52C — lower, ≤ 0.5
- G23U U54G — lower, ≤ 0.5
- C24A A36G A43G — lower, ≤ 0.5
- C22U U32G C34U A40G — lower, 0.62
- G23C G41C C66U — lower, ≤ 0.5
- C24A A42G C49U U59G C62A A69G — lower, ≤ 0.5
- G23A C29A G48A C55A — lower, ≤ 0.5
- G23A C27G C34A A45C U64G — lower, ≤ 0.5
- G23C C29A C66U — lower, ≤ 0.5
- C22U U32G C34U A40G G58A C66U — lower, ≤ 0.5
- G23C A36U U53C — lower, 0.553
- G23A C49A G58A — lower, ≤ 0.5
- C22U G25A G50A A69U — lower, ≤ 0.5
- C22U G25A C31A — higher, 0.728
- G23A U26C C29U C33G — lower, ≤ 0.5
- C24A C30U C55U — lower, ≤ 0.5
- G23C G41A — higher, 0.716
- G23C A37C A42G C46G C66U — lower, ≤ 0.5
- G23A A70G — lower, 0.689
- G23A A70U — higher, 0.854
- G23A C30U G63A — lower, ≤ 0.5
- C22U G58C A69G — lower, 0.602
- G23A U26G A40C C46G C60G — lower, ≤ 0.5
- G23A C31G A45C G52C — lower, ≤ 0.5
- C24A A42G — lower, 0.548
- C24A A43C — lower, 0.55
- C24A A43G — lower, 0.597
- C22U G38C G48A — lower, ≤ 0.5
- G23A A36C U47C G48C — lower, ≤ 0.5
- G23A C27U — higher, 0.706
- G23A C55A — lower, ≤ 0.5
- G23A G51A C66U — lower, ≤ 0.5
- C24A C30U A65G C66U — lower, ≤ 0.5
- C24A C30U A45G — lower, ≤ 0.5
- G23C A43U — higher, 0.733
- G23C C27G C31G — lower, 0.608
- G23C C29G A43U G50A A70U — lower, ≤ 0.5
- G23C C24G U32G A42C G44A G51C C60U — lower, ≤ 0.5
- G23C C33G C46A C66A — lower, 0.596
- G23A A40U A70G — lower, 0.537
- G23C U26G C33G A45C — lower, ≤ 0.5
- C22U U28C C34U A40C U64A — higher, 0.762
